In ChEMBL document CHEMBL1151796, “Novel anticancer agents, kayeassamins C-I from the flower of Kayea assamica of Myanmar” (2008) one finds Activity and Cytotoxicity data, which are given here for 17 compounds.

Each structure is given as a SMILES string. A value given as a limit tells only on which side of the number the result lay.

One assay relates to PANC-1. The assay is described as follows: Cytotoxicity against human PANC1 cells in nutrient-deprived condition assessed as preferential cell death within 3 hrs. Type of assay: functional, cell-based.
Details: not given
In outline: (§1)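 PANC-1 cells (2×10^4 per well, 24 h preculture in DMEM, 37 °C, 5% CO₂) were PBS-washed and exposed in NDM or DMEM for 3, 6, 9, 12 and 24 h. Morphology was checked by phase-contrast microscopy at 20×. Cells were then washed and given 2 h of 10% WST-8 in DMEM, with absorbance read at 450 nm. Viability was taken from the mean of three wells.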
For the compound `CCCC(=O)c1c(O)c(CC=C(C)C)c2oc(=O)cc([C@@H](O)CC)c2c1O` [KAYEASSAMIN E], the Activity result is “Dose-dependent effect”.

The same assay, now with this note: TDE = time-dependent effect.
Turning to `CC[C@H](O)c1cc(=O)oc2c(CC=C(C)C)c(O)c(C(=O)CC(C)C)c(O)c12` [KAYEASSAMIN G], the Activity result was “tde”.

A further assay has as its system PANC-1. Nature of the assay: Cytotoxicity against human PANC1 cells in nutrient-deprived condition.
Details: not given
Type of assay: functional. An outline of the steps:
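PANC-1 cells seeded at 2×10^4 per well, grown 24 h in DMEM at 37 °C, 5% CO₂, PBS-washed, then switched to nutrient-deprived medium (NDM) or DMEM with serial dilutions of pure compounds (1–256 µM). Incubated 24 h, washed, then 2 h with DMEM containing 10% WST-8 and read at 450 nm. Endpoint reported as PC₁₀₀.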
`CCCC(=O)c1c(O)c(C/C=C(\C)CCC=C(C)C)c(O)c2c([C@@H](O)CC)cc(=O)oc12` [KAYEASSAMIN A] registered a Cytotoxicity of 1 µM.
With `CCC(C)C(=O)c1c(O)c(CC=C(C)C)c2oc(=O)cc([C@@H](O)CC)c2c1O` (stereo not given in full) [KAYEASSAMIN F], the Cytotoxicity turned out to be 2 µM.
With `CC[C@H](O)c1cc(=O)oc2c(CC=C(C)C)c(O)c(C(=O)CC(C)C)c(O)c12` [KAYEASSAMIN G], the Cytotoxicity is 1 µM.
On to `CC[C@H](O)c1cc(=O)oc2c(C/C=C(\C)CCC=C(C)C)c(O)c(C(=O)CC(C)C)c(O)c12` [KAYEASSAMIN D], for which the Cytotoxicity was found to be 1 µM.
The same measure, in the same setting: then `CCCC(=O)c1c(O)c(CC=C(C)C)c2oc(=O)cc([C@@H](O)CC)c2c1O` [KAYEASSAMIN E], with 1 µM; and `CC(C)CC(=O)c1c2c(c3oc(=O)cc(-c4ccccc4)c3c1O)C=CC(C)(C)O2` [MAMMEIGIN], with 32 µM; and `CC[C@H](O)c1cc(=O)oc2c(C(=O)CC(C)C)c(O)c3c(c12)OC(C)(C)C=C3`, with 32 µM.
On the same count and under the same terms, as for `CCCC(=O)c1c(O)c(CC=C(C)C)c(O)c2c(-c3ccccc3)cc(=O)oc12`, the figure is 8 µM; as for `CCCC(=O)c1c(O)c2c(c3c([C@@H](O)CC)cc(=O)oc13)OC(C)(CCC=C(C)C)C=C2` (stereo not given in full) [KAYEASSAMIN I], 64 µM.
Consider `CCCC(=O)c1c2c(c3oc(=O)cc(-c4ccccc4)c3c1O)C=CC(C)(C)O2`, for which the Cytotoxicity is above 256 µM.
Regarding `CCCC(=O)c1c2c(c3oc(=O)cc(CCC)c3c1O)CC(C(C)(C)O)O2` (stereo not given), the Cytotoxicity worked out at 64 µM.
Compound `CCCC(=O)c1c(O)c(CC=C(C)C)c2oc(=O)cc(-c3ccccc3)c2c1O` [MAMMEA A/AC] had a Cytotoxicity of 16 µM.
Take `CCCC(=O)c1c(O)c(CC=C(C)C)c2oc(=O)cc3c2c1OC(C)C3` (stereo not given) [KAYEASSAMIN H]: the Cytotoxicity amounted to 64 µM.
On the same count and under the same terms, then `CCCC(=O)c1c(O)c(CC=C(C)C)c2oc(=O)cc(CCC)c2c1O`, with 2 µM; and `COc1cc(C[C@H]2C(=O)OC[C@@H]2Cc2ccc(OC)c(OC)c2)ccc1O` [ARCTIGENIN], with 1 µM.
Take `CCC(C)C(=O)c1c(O)c(C/C=C(\C)CCC=C(C)C)c2oc(=O)cc([C@@H](O)CC)c2c1O` (stereo not given in full) [KAYEASSAMIN C]: the Cytotoxicity turned out to be 4 µM.
Regarding `CCCC(=O)c1c(O)c(C/C=C(\C)CCC=C(C)C)c2oc(=O)cc([C@@H](O)CC)c2c1O` [KAYEASSAMIN B], the Cytotoxicity was determined as 1 µM.

Another assay concerns PANC-1. The assay is described as follows: Cytotoxicity against human PANC1 cells in nutrient-deprived condition assessed as complete preferential cell death at 1 uM. Format: functional, cell-based. The settings on record: TDE = time-dependent effect. An outline of the steps: as §1
As to `CC[C@H](O)c1cc(=O)oc2c(C/C=C(\C)CCC=C(C)C)c(O)c(C(=O)CC(C)C)c(O)c12` [KAYEASSAMIN D], the Activity entry was “tde”.
